Positions count from the first letter of the chain named. Calls of active or inactive are those of the source. No cut-off for these calls is given here.
Legend:
[1] = tested on: T1, Ubiquitin-conjugating enzyme E2 T (Homo sapiens), Q9NPD8 [P73K]; assay: Binding affinity to full length recombinant N-terminal 6xHis-Smt3 tagged human Ube2T P73K mutant expressed in Escherichia coli BL21(DE3) by ITC
T1 sequence (whole entry): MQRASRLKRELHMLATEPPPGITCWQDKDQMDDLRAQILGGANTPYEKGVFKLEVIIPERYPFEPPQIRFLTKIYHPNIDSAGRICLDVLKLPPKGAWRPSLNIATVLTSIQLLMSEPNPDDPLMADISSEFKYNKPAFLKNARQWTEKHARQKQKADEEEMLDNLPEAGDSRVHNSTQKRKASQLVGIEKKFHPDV

[2] = target: T2, Ubiquitin-conjugating enzyme E2 T (Homo sapiens) (UniProt Q9NPD8); assay: Inhibition of full length N-terminal 6xHis-Smt3 tagged human Ube2T expressed in Escherichia coli BL21(DE3) assessed as FANCD2 ubiquitination at 2.5 mM after 15 mins in presence of fluorescently-labeled Ub/recombinant human E1/FANCL in 0.05% Tween20 containing buffer by fluorescence assay
T2 sequence (whole entry): T1 sequence (whole entry) with K73P

[3] = target: T2, Ubiquitin-conjugating enzyme E2 T (Homo sapiens); assay: Binding affinity to [1H-15N]-labeled N-terminal 6xHis-Smt3 tagged human Ube2T (1 to 154 residues) expressed in Escherichia coli BL21(DE3) by chemical shift perturbation assay
[4] = target: Ubiquitin-conjugating enzyme E2 D3 (Homo sapiens) (UniProt P61077); assay: Inhibition of UbcH5c (unknown origin) assessed as RNF4 ubiquitination at 2.5 mM after 15 mins in presence of fluorescently-labeled […] by fluorescence assay
Chain of Ubiquitin-conjugating enzyme E2 D3 (Homo sapiens) (P61077 whole entry, looked up): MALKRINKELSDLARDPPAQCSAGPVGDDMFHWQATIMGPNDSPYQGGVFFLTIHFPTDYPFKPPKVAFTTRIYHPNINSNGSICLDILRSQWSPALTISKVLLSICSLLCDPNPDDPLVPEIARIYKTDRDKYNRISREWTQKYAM

[5] = target: T2, Ubiquitin-conjugating enzyme E2 T (Homo sapiens); assay: Inhibition of full length N-terminal 6xHis-Smt3 tagged human Ube2T expressed in Escherichia coli BL21(DE3) assessed as FANCD2 ubiquitination after 15 mins in presence of fluorescently-labeled Ub/recombinant human E1/ATP by fluorescence assay
Summary of the method: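 Ube2T-driven FANCD2 monoubiquitination with E1, FANCL and fluorescently labelled ubiquitin, tested as a four-point titration. Gels were fluorescence-scanned, and the integrated intensity of the monoubiquitinated FANCD2 band was normalized to DMSO reactions. Three independent experiments, plotted as mean ± range.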

[6] = target: T3, Ubiquitin-conjugating enzyme E2 T (Homo sapiens, UniProt Q9NPD8); assay: Binding affinity to full length N-terminal 6xHis-Smt3 tagged human Ube2T expressed in Escherichia coli BL21(DE3) by ITC
T3 sequence (Q9NPD8 whole entry): T1 sequence (whole entry) with K73P

NC(=O)C1CCCc2c1[nH]c1ccc(Cl)cc21 (configuration not stated)
Activity [1]: Active | inhibition [2]: Active | Activity [3]: Dose-dependent effect | inhibition [4]: inactive | inhibition [5]: Dose-dependent effect

NC(=O)c1ccc(-c2ccccn2)s1
Activity [3]: Dose-dependent effect

NCc1nc2ccccc2s1
inhibition [2]: Active | Kd [6]: 1300 µM | Activity [3]: Dose-dependent effect | inhibition [4]: inactive | inhibition [5]: Dose-dependent effect

N#Cc1cc(-c2ccccc2)oc1N
Activity [3]: Dose-dependent effect

Nc1nc(-c2ccccc2)cs1
Activity [1]: Active | inhibition [2]: Active | Activity [3]: Dose-dependent effect | inhibition [4]: inactive | inhibition [5]: Dose-dependent effect

From ChEMBL document CHEMBL4043089, “Allosteric Targeting of the Fanconi Anemia Ubiquitin-Conjugating Enzyme Ube2T by Fragment Screening” (J Med Chem, 2017)
